Experimental findings from ChEMBL document CHEMBL1137618, “Synthesis and structure-activity relationship studies of 3,6-diazabicyclo[3.2.0]heptanes as novel alpha4beta2 nicotinic acetylcholine receptor selective agonists” (J Med Chem, 2007) are described below.

Experiment [1] concerns the target T1, Neuronal acetylcholine receptor; alpha3/beta4 (Homo sapiens, UniProt P30926+P32297). Description: Agonist activity at recombinant human alpha3beta4 nAChR expressed in HEK293 cells assessed as induction of calcium influx by FLIPR assay relative to nicotine. The class given is functional, cell-based. The gist of the method: (§1)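 HEK-293 lines stably expressing human α4β2 or α3β4 nAChR, grown 24-48 h at 37 °C on poly-D-lysine in DMEM/10% FBS. Loaded with 2-4 µM Fluo-4 AM for ~0.75-1 h at room temperature in the dark, in NMDG Ringer pH 7.4. Serial log dilutions added, then peak calcium fluorescence read on FLIPR after buffer-blank subtraction.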

Experiment [2] deals with T2, Neuronal acetylcholine receptor; alpha4/beta2 (Homo sapiens, UniProt P17787+P43681). As to the kind of experiment: Agonist activity at recombinant human alpha-4-beta-2 nAChR expressed in HEK293 cells assessed as induction of calcium influx by FLIPR assay relative to nicotine. The class given is functional, cell-based. The gist of the method:
as §1

For experiment [3], the target named is T1, Neuronal acetylcholine receptor; alpha3/beta4. As to the kind of experiment: Agonist activity at recombinant human alpha-3-beta-4 nAChR expressed in HEK293 cells assessed as induction of calcium influx by FLIPR assay. The class given is functional, cell-based.
In experiment [4] the target is T2, Neuronal acetylcholine receptor; alpha4/beta2. Description: Agonist activity at recombinant human alpha-4-beta-2 nAChR expressed in HEK293 cells assessed as induction of calcium influx by FLIPR assay. Type of experiment: functional, cell-based.
Experiment [5] in a line: Displacement of [3H]cytisine from neuronal nicotinic acetylcholine receptor in rat brain membrane. The class given is cell membranes. A general note: Displacement assays read how much labelled ligand stays bound in the presence of the test substance.

The EC50 is the midpoint of the concentration-response curve. For orientation: Ki means the equilibrium dissociation constant of an inhibitor or competing ligand from its target. Low values mean higher affinity, high ones lower affinity.

T2 sequence (P17787 whole entry): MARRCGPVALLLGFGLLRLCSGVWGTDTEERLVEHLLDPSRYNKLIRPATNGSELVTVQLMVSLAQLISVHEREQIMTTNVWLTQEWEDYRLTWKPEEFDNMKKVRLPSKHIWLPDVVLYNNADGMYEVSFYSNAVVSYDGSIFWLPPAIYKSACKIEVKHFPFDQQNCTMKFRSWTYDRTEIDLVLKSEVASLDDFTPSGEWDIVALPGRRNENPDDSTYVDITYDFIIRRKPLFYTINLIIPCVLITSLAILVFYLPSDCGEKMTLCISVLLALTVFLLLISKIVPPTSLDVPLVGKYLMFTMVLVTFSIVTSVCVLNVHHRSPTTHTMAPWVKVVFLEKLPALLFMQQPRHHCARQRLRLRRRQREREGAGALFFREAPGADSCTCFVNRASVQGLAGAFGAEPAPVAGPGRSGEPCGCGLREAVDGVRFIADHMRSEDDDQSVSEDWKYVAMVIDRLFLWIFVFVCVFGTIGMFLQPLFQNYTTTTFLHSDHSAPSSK
T2 sequence (P43681 whole entry): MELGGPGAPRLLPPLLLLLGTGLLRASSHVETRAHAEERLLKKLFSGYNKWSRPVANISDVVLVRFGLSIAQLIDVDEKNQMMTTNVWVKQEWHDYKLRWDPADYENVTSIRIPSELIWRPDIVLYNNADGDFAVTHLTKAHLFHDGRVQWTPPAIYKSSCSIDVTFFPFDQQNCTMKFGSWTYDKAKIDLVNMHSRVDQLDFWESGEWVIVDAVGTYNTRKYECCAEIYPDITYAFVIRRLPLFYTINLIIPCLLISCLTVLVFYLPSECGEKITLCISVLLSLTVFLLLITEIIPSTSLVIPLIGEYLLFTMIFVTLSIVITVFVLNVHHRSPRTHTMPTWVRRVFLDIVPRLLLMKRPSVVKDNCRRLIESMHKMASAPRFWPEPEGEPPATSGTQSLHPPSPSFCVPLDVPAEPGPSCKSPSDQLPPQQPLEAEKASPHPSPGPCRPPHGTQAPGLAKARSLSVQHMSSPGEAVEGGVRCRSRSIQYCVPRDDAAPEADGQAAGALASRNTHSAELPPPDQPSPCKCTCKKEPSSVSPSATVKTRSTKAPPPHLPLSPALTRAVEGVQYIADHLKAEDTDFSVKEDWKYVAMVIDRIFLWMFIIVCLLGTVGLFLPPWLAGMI
T1 sequence (P30926 whole entry): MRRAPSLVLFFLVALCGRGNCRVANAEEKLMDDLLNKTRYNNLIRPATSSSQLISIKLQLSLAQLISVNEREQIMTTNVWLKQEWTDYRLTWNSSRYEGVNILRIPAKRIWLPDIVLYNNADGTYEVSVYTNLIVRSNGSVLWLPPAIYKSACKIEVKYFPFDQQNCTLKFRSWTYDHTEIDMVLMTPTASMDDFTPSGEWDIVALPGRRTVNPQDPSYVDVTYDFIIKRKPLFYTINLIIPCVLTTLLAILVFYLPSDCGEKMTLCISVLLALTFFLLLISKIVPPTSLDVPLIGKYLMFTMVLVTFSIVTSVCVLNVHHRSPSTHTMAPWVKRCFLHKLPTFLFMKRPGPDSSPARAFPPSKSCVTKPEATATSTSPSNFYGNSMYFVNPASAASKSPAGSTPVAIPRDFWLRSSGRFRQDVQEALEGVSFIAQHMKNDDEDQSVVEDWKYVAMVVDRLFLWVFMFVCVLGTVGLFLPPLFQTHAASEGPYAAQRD
T1 sequence (P32297 whole entry): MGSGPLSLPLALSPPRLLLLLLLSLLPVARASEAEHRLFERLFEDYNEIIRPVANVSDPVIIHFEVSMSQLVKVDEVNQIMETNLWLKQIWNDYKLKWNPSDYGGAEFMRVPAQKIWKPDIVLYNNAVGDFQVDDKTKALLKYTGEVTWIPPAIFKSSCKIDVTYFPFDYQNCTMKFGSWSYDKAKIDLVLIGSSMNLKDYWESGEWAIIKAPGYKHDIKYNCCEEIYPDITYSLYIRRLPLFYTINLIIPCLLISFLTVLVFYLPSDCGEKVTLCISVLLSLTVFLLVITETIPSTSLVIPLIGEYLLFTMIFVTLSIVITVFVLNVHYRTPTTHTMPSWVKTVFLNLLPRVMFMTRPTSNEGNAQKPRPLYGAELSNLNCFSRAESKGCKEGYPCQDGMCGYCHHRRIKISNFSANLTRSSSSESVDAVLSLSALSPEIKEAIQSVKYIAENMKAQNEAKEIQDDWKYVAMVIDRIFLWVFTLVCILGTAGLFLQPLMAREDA

As to `Brc1cc(N2C[C@@H]3CN[C@@H]3C2)cnc1Br`, the Activity worked out at 90% in experiment [1] and 122% in experiment [2]. Further, the EC50 in experiment [3] (read-out: EC50) came out at 1300 nM; in experiment [4] (read-out: EC50) it was 1200 nM. Further, the Ki in experiment [5] came to 0.3 nM. Also, the “Log Ki” value in experiment [5] is listed as -9.52.
For `Clc1ccc(N2C[C@@H]3CNC[C@@H]32)cn1`, the Activity in experiment [1] is 94%; in experiment [2] it was 107%. Also, the EC50 is 1200 nM in experiment [3] (read-out: EC50) and 300 nM in experiment [4] (read-out: EC50). This compound also displayed an inhibition constant (Ki) in experiment [5] of 1.3 nM. In addition, in experiment [5], the “Log Ki” value is given as -8.9.
Regarding `Cc1cc(N2C[C@@H]3CNC[C@@H]32)cnc1Cl`, the values for the Activity in experiment [1] and in experiment [2] were 89% and 134%, respectively. The EC50 in experiment [3] (read-out: EC50) came to 2200 nM; in experiment [4] (read-out: EC50) it was 600 nM. In addition, in experiment [5], affinity was put at a Ki of 0.2 nM. Also, the “Log Ki” value in experiment [5] is -9.7.
On to `COc1cncc(N2C[C@H]3CNC[C@H]32)c1`, for which the Activity in experiment [1] worked out at 72%; in experiment [2] it was 90%. In addition, the EC50 in experiment [3] (read-out: EC50) was 25800 nM; in experiment [4] (read-out: EC50), 3600 nM; in experiment [4] (read-out: Log EC50 (converted)), 3390 nM. This compound registered a Ki in experiment [5] of 0.8 nM. Moreover, the “Log Ki” value in experiment [5] was -9.12.
Consider `N#Cc1cncc(N2C[C@@H]3CN[C@@H]3C2)c1`, for which the Activity in experiment [1] worked out at 84%; in experiment [2], 102%. Further, the EC50 is 7100 nM in experiment [3] (read-out: EC50), 14600 nM in experiment [4] (read-out: EC50) and 13200 nM in experiment [4] (read-out: Log EC50 (converted)). For the same compound, the Ki in experiment [5] is 1.7 nM. Also, the “Log Ki” value in experiment [5] is reported as -8.77.
With `Clc1cc(N2C[C@@H]3CN[C@@H]3C2)cnc1Cl` [SOFINICLINE], the figures for the Activity in experiment [1] and in experiment [2] were 92% and 110%, respectively. For the same compound, the EC50 in experiment [3] (read-out: EC50) came out at 1500 nM; in experiment [4] (read-out: EC50), 400 nM. The compound further registered a Ki in experiment [5] of 0.3 nM. For the same compound, the “Log Ki” value in experiment [5] is given as -9.53.
Regarding `Cc1cc(N2C[C@@H]3CN[C@@H]3C2)cnc1Cl`, the Activity in experiment [1] was 100%; in experiment [2] it was 134%. In addition, the EC50 was determined as 700 nM in experiment [3] (read-out: EC50) and 300 nM in experiment [4] (read-out: EC50). For the same compound, the Ki in experiment [5] was determined as 0.08 nM. In experiment [5], the “Log Ki” value is on record as -10.1.
Regarding `c1coc(-c2cncc(N3C[C@H]4CNC[C@H]43)c2)n1`, the Activity in experiment [1] and in experiment [2] was under 10% each time.
Take `Cc1ncc(N2C[C@@H]3CN[C@@H]3C2)cc1C#N`: the Activity in experiment [1] worked out at 94%; in experiment [2] it was 119%. For the same compound, the EC50 in experiment [3] (read-out: EC50) was 900 nM; in experiment [4] (read-out: EC50), 800 nM; in experiment [4] (read-out: Log EC50 (converted)) it was 724 nM. Also, the Ki in experiment [5] worked out at 0.6 nM. The “Log Ki” value in experiment [5] is recorded as -9.2.
With `Brc1cncc(N2C[C@@H]3CNC[C@@H]32)c1`, the Activity was 23% in experiment [1] and 20% in experiment [2]. In addition, the EC50 is 6600 nM in experiment [3] (read-out: EC50), 3090 nM in experiment [3] (read-out: Log EC50 (converted)), 11400 nM in experiment [4] (read-out: EC50) and 8710 nM in experiment [4] (read-out: Log EC50 (converted)). For the same compound, in experiment [5], the affinity corresponds to a Ki of 1.5 nM. For the same compound, in experiment [5], the “Log Ki” value is recorded as -8.83.
Regarding `Clc1cncc(N2C[C@@H]3CN[C@@H]3C2)c1`, the Activity in experiment [1] was 57%; in experiment [2], 66%. Moreover, the values for the EC50 in experiment [3] (read-out: EC50), in experiment [4] (read-out: EC50) and in experiment [4] (read-out: Log EC50 (converted)) were 25300 nM, 11400 nM and 9330 nM, respectively. In experiment [5], this compound displayed a Ki of 1.9 nM. Moreover, the “Log Ki” value in experiment [5] is -8.72.
In the case of `Cc1cc(N2C[C@H]3CNC[C@H]32)cnc1Cl`, the results for the Activity in experiment [1] and in experiment [2] were 97% and 133%, respectively. Also, the values for the EC50 in experiment [3] (read-out: EC50), in experiment [4] (read-out: EC50) and in experiment [4] (read-out: Log EC50 (converted)) were 600 nM, 200 nM and 229 nM, respectively. The Ki in experiment [5] turned out to be 0.2 nM. For the same compound, the “Log Ki” value in experiment [5] is listed as -9.7.
With `Cc1ncc(N2C[C@H]3CN[C@H]3C2)cc1C#N`, the Activity came out at 101% in experiment [1] and 136% in experiment [2]. Moreover, the EC50 was 90 nM in experiment [3] (read-out: EC50), 500 nM in experiment [4] (read-out: EC50) and 43.7 nM in experiment [4] (read-out: Log EC50 (converted)). Besides, in experiment [5], the affinity corresponds to a Ki of 0.06 nM. For the same compound, in experiment [5], the “Log Ki” value is -10.22.
`Cc1cc(N2C[C@H]3CN[C@H]3C2)cnc1Cl`: the Activity amounted to 119% in experiment [1] and 228% in experiment [2]. Further, the EC50 in experiment [3] (read-out: EC50) is 200 nM; in experiment [3] (read-out: Log EC50 (converted)) it was 178 nM; in experiment [4] (read-out: EC50), 700 nM; in experiment [4] (read-out: Log EC50 (converted)), 72.4 nM. The compound also had a Ki in experiment [5] of 0.04 nM. Also, in experiment [5], the “Log Ki” value is on record as -10.4.
Regarding `Cc1ncc(N2C[C@@H]3CNC[C@@H]32)cc1C#N`, the Activity was found to be 95% in experiment [1] and 116% in experiment [2]. Also, the EC50 in experiment [3] (read-out: EC50) is 1600 nM; in experiment [4] (read-out: EC50), 500 nM. Further, in experiment [5], the affinity corresponds to a Ki of 0.7 nM. For the same compound, the “Log Ki” value in experiment [5] is on record as -9.18.
For `Brc1cncc(N2C[C@H]3CN[C@H]3C2)c1`, the Activity in experiment [1] worked out at 115%; in experiment [2] it was 161%. Further, the concentration for a half-maximal effect (EC50) is 200 nM in experiment [3] (read-out: EC50), 240 nM in experiment [3] (read-out: Log EC50 (converted)) and 1100 nM in experiment [4] (read-out: EC50). In addition, in experiment [5], the Ki amounted to 0.1 nM. The “Log Ki” value in experiment [5] is given as -10.2.
Consider `C#Cc1cncc(N2C[C@H]3CNC[C@H]32)c1`, for which the Activity is 57% in experiment [1] and 77% in experiment [2]. Further, the EC50 in experiment [3] (read-out: EC50) is 86900 nM; in experiment [3] (read-out: Log EC50 (converted)), 77600 nM; in experiment [4] (read-out: EC50), 13400 nM; in experiment [4] (read-out: Log EC50 (converted)), 4900 nM.
As for `NC(=O)c1cc(N2C[C@H]3CNC[C@H]32)cnc1Br`, the Activity is 88% in experiment [1] and 155% in experiment [2]. For the same compound, the EC50 is 21200 nM in experiment [3] (read-out: EC50), 20900 nM in experiment [3] (read-out: Log EC50 (converted)) and 1100 nM in experiment [4] (read-out: EC50). In addition, the Ki in experiment [5] was 6.5 nM. Further, in experiment [5], the “Log Ki” value is -8.19.
As to `Brc1cncc(N2C[C@H]3CNC[C@H]32)c1`, the values for the Activity in experiment [1] and in experiment [2] were under 10% and 31%, respectively. In addition, the EC50 in experiment [4] (read-out: EC50) is 4400 nM; in experiment [4] (read-out: Log EC50 (converted)) it was 4070 nM. The compound further gave a Ki in experiment [5] of 3.1 nM. Also, the “Log Ki” value in experiment [5] is -8.51.
For the compound `CN1CCC[C@H]1c1cccnc1` [NICOTINE], the Activity in experiment [1] worked out at 89%; in experiment [2] it was 101%.
In the case of `N=C(NO)c1cncc(N2C[C@H]3CNC[C@H]32)c1`, the results for the Activity in experiment [1] and in experiment [2] were under 10% and 76%, respectively. The EC50 was 7200 nM in experiment [4] (read-out: EC50) and 6760 nM in experiment [4] (read-out: Log EC50 (converted)). Also, in experiment [5], the Ki was 29.1 nM. Further, the “Log Ki” value in experiment [5] is on record as -7.54.
In the case of `N#Cc1cc(N2C[C@H]3CNC[C@H]32)c[n+]([O-])c1`, the results for the Activity in experiment [1] and in experiment [2] were under 10% and 69%, respectively. Further, the figures for the EC50 in experiment [4] (read-out: EC50) and in experiment [4] (read-out: Log EC50 (converted)) were 7500 nM and 4570 nM, respectively. The compound also had a Ki in experiment [5] of 18.6 nM. The “Log Ki” value in experiment [5] was -7.74.
`Clc1ccc(C2CC3CCC2N3)cn1` (centres undefined) [EPIBATIDINE]: the Activity was determined as 103% in experiment [1] and 133% in experiment [2].
Take `N#Cc1cncc(N2C[C@H]3CNC[C@H]32)c1`: the Activity in experiment [1] is 16%; in experiment [2] it was 65%. Moreover, the half-maximal effective concentration (EC50) is 5900 nM in experiment [4] (read-out: EC50) and 5130 nM in experiment [4] (read-out: Log EC50 (converted)). In addition, the Ki in experiment [5] stood at 3.2 nM. Also, the “Log Ki” value in experiment [5] was -8.5.
